The subject of experiment [1] is Olaparib-resistant PEO1. Kind of experiment: Antitumor activity against human Olaparib-resistant PEO1 cells assessed as H3K9me2 protein level for 72 hrs by immunoblot analysis. The format is functional, cell-based. Summed up: (§1)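 PEO1-OR cells treated 72 h with DMSO or UNC0642 at two-fold dilutions from 2 μM to 125 nM. Histone extracts immunoblotted for H3K9me2, with H3K27me3 as a specificity check; densitometry normalized to total H3. For immunofluorescence, cells were fixed on coverslips in 4% paraformaldehyde and permeabilized with 0.2% Triton X-100, with DAPI counterstain.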

Experiment [2] has as its system Olaparib-resistant PEO1. Kind of experiment: Antitumor activity against human Olaparib-resistant PEO1 cells assessed as H3K9me2 protein level at 500 nM for 72 hrs by immunofluorescence analysis. The format is functional, cell-based. In short, it runs like this:
as §1

The test system of experiment [3] is Olaparib-resistant PEO1. Kind of experiment: Induction of cell cycle arrest in human Olaparib-resistant PEO1 cells assessed as accumulation of cells in G2 phase pretreated for 72 hrs by UNC0642 follwed by compound addition at 1 uM incubated for 72 hrs by propidium iodide staining based flow cytometry analysis (reference value: 23.2 %). Type of experiment: functional.

For experiment [4], the system named is Olaparib-resistant PEO1. Kind of experiment: Induction of cell cycle arrest in human Olaparib-resistant PEO1 cells assessed as accumulation of cells in S phase pretreated for 72 hrs by UNC0642 follwed by compound addition at 1 uM incubated for 72 hrs by propidium iodide staining based flow cytometry analysis (reference value: 21.9%). Type of experiment: functional.

The test system of experiment [5] is Olaparib-resistant PEO1. Kind of experiment: Induction of cell cycle arrest in human Olaparib-resistant PEO1 cells assessed as accumulation of cells in G1 phase pretreated for 72 hrs by UNC0642 follwed by compound addition at 1 uM incubated for 72 hrs by propidium iodide staining based flow cytometry analysis (reference value: 52.9%). Type of experiment: functional.

Experiment [6] relates to Olaparib-resistant PEO1. Kind of experiment: Inhibition of EHMT1/2 in human Olaparib-resistant PEO1 cells assessed as reduction in Cyclin A protein level at 1 uM for 72 hrs by immunoblot analysis. Type of experiment: functional, cell-based. In short, it runs like this: (§2)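 PEO1-OR cells were treated with olaparib and/or UNC0642 as for the cell-cycle experiment. Total RIPA lysates were immunoblotted for cell-cycle proteins, and band intensity was normalized to actin, relative to the non-pretreated control.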

Experiment [7] concerns Olaparib-resistant PEO1. Description: Inhibition of EHMT1/2 in human Olaparib-resistant PEO1 cells assessed as reduction in Cyclin B1 protein level at 1 uM for 72 hrs by immunoblot analysis. Type of experiment: functional, cell-based. Summed up: as §2
The test system of experiment [8] is Olaparib-resistant PEO1. Kind of experiment: Inhibition of EHMT1/2 in human Olaparib-resistant PEO1 cells assessed as reduction in total CDC25C protein level at 1 uM for 72 hrs by immunoblot analysis. The format is functional, cell-based. In short, it runs like this: as §2
In experiment [9] the target is T1, Histone-lysine N-methyltransferase EHMT1 (Homo sapiens) (UniProt Q9H9B1).
T1 sequence (whole entry): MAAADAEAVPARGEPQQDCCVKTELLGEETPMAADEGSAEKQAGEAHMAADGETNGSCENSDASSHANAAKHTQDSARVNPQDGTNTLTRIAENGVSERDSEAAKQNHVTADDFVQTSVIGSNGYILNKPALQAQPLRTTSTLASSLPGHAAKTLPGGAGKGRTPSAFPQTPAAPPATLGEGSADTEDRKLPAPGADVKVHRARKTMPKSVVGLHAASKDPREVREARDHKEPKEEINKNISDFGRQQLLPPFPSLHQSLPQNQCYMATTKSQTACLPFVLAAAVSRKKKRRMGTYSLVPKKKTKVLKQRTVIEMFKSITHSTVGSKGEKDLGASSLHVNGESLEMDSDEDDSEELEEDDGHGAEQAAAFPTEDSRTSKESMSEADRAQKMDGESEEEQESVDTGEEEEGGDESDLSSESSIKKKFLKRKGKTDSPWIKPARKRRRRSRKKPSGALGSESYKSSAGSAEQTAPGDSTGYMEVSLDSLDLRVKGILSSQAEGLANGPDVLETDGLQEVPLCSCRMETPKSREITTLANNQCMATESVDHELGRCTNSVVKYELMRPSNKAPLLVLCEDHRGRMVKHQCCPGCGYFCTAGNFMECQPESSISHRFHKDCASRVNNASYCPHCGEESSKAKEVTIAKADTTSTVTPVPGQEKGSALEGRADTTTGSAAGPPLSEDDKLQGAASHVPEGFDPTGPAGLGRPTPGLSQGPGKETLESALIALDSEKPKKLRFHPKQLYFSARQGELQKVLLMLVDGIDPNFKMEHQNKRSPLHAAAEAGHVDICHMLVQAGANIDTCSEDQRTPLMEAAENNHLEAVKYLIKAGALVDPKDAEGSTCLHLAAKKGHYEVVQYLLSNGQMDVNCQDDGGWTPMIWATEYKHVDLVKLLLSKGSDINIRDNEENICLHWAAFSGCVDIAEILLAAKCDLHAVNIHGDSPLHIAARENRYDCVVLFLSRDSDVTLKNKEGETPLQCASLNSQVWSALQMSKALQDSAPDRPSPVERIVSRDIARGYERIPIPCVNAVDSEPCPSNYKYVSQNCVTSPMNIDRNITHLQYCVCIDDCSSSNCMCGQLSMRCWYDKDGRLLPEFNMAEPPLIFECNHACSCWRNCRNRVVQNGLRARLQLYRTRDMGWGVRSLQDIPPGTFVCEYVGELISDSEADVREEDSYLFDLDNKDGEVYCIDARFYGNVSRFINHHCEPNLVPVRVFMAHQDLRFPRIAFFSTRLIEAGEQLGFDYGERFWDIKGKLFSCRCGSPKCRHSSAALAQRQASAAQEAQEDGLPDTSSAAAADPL
Description: Inhibition of EHMT1 in human Olaparib-resistant PEO1 cells assessed as reduction in CDC25C phosphorylation at 1 uM for 72 hrs by immunoblot analysis. Type of experiment: cell-based. In short, it runs like this: as §2

The test system of experiment [10] is Olaparib-resistant PEO1. Description: Induction of cell cycle arrest in human Olaparib-resistant PEO1 cells assessed as accumulation of cells in G2 phase pretreated for 72 hrs by vehicle follwed by compound addition at 1 uM incubated for 72 hrs by propidium iodide staining based flow cytometry analysis (reference value: 20.7%). The format is functional.
Experiment [11] relates to Olaparib-resistant PEO1. Kind of experiment: Induction of cell cycle arrest in human Olaparib-resistant PEO1 cells assessed as accumulation of cells in S phase pretreated for 72 hrs by vehicle follwed by compound addition at 1 uM incubated for 72 hrs by propidium iodide staining based flow cytometry analysis (reference value: 21.5%). Type of experiment: functional.
The test system of experiment [12] is Olaparib-resistant PEO1. Description: Induction of cell cycle arrest in human Olaparib-resistant PEO1 cells assessed as accumulation of cells in G1 phase pretreated for 72 hrs by vehicle follwed by compound addition at 1 uM incubated for 72 hrs by propidium iodide staining based flow cytometry analysis (reference value: 54.7%). The format is functional.

This is an account of results in ChEMBL document CHEMBL5712910, “Histone methyltransferases EHMT1 and EHMT2 (GLP/G9A) maintain PARP inhibitor resistance in high-grade serous ovarian carcinoma” (Clin Epigenetics, 2019).

Activity calls are given as the source filed them. The calls are words filed in the database; no cut-off is given here.

`COc1cc2c(NC3CCN(C(C)C)CC3)nc(N3CCC(F)(F)CC3)nc2cc1OCCCN1CCCC1`: the result with Olaparib-resistant PEO1 [1], in the experiment on Olaparib-resistant PEO1 [2], in the experiment with Olaparib-resistant PEO1 [6], in the experiment on Olaparib-resistant PEO1 [7] and in the experiment with Olaparib-resistant PEO1 [8] was Active. Further, the Activity in the experiment with Olaparib-resistant PEO1 [3] was 22.5%; in the experiment on Olaparib-resistant PEO1 [4], 23.4%; in the experiment on Olaparib-resistant PEO1 [5], 51.7%; in the experiment with Olaparib-resistant PEO1 [10], 21.5%; in the experiment with Olaparib-resistant PEO1 [11] it was 22.8%; with Olaparib-resistant PEO1 [12], 53.3%. The inhibition result in [9] was “Active”.
